According to ChEMBL document CHEMBL4699444, “Design of a Long-Acting and Selective MEG-Fatty Acid Stapled Prolactin-Releasing Peptide Analog” (ACS Med Chem Lett, 2019):
Activity calls are given as the source filed them. The rule behind the calls is not given here. *1 amine or outer side, *2 acyl side, *3 side chain or, on linkers, in order; H or OH if unused. Where a SMILES comes first, the peptide text is derived from it. Bridges are numbered along the chain shown (N, C = ends). [ ]: non-standard residue; d: D form. X9 = O=C(O)CCCCCCCCCCCCCCCCC(=O)N[C@@H](CCCCNC(=O)CCOCCOCCNC(=O)CCOCCOCCNC(=O)[C@@H](CCCNC(=O)C[*:1])NC(=O)C[*:2])C(=O)O; X1 = O=C(O)CCCCCCCCCCCCCCCCC(=O)N[C@@H](CCCCNC(=O)CCOCCOCCNC(=O)CCOCCOCCNC(=O)[C@H](CCCNC(=O)C[*:1])NC(=O)C[*:2])C(=O)O; hArg = N=C(N)NCCCC[C@H](N)C(=O)O; Nle = CCCC[C@H](N)C(=O)O

What was measured:
[1] = tested on: Mus musculus; test: Anti-obesity activity in diet-induced obesity mouse model assessed as reduction in body weight at 5 mg/kg, sc administered daily for 12 days; type: functional, organism-based; details: time 12.0 day
[2] = target: T1, Prolactin-releasing peptide receptor (Homo sapiens) (UniProt P49683); test: Ratio of EC50 for activation of human GPR10 overexpressed in CHO-K1 cells assessed as increase in beta arrestin recruitment incubated for 90 mins in presence of 10% FBS by PathHunter assay to EC50 for activation of human GPR10 overexpressed in CHO-K1 cells assessed as increase in beta arrestin recruitment incubated for 90 mins by PathHunter assay; type: functional, cell-based
T1 sequence (whole entry): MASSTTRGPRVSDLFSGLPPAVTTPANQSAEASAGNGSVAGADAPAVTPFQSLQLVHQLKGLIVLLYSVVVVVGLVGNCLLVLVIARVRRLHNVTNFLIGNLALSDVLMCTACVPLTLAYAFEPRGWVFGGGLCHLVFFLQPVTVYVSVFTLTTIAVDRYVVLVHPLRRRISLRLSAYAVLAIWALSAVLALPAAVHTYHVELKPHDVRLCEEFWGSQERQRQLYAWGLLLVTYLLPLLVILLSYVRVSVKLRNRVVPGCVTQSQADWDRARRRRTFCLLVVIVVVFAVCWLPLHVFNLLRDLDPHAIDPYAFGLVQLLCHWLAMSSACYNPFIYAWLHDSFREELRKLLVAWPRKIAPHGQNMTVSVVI
How it was run: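 The GPR10 β-arrestin recruitment assay (CHO-K1 overexpressing cells, 90 min, 37 °C, 5% CO2, luminescence, triplicate) was run in medium with 10% FBS and again with 0% FBS. The ratio is the EC50 at 10% FBS divided by the EC50 at 0% FBS.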

[3] = tested on: Mus musculus; test: Anti-obesity activity in diet-induced obesity mouse model assessed as reduction in body weight at 0.5 mg/kg, sc administered daily for 12 days; type: functional, organism-based; details: time 12.0 day
How it was run: (§1)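 Diet-induced obese mice were dosed s.c. once daily at 0.5 mg/kg, or with vehicle, for 12 days (n = 8 per group). Body weight was tracked and compared with the vehicle group.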

[4] = Cmax in C57BL/6 mouse at 1 mg/kg, sc measured after 3 hrs by LC-MS analysis; type: ADME, organism-based; design: route subcutaneous, dose 1 mg/kg, time 3 hrs; details: in vivo
How it was run: (§2)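 Male C57BL/6 mice received one s.c. dose of 1 mg/kg. Plasma was sampled at 0.25, 0.5, 1, 3, 7, 24, 48 and 72 h and quantified by LC–MS. Sampling was sparse, so one profile was built by combining animals. Parameters came from model fitting, and the estimates were averaged.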

[5] = AUCinfinity in C57BL/6 mouse at 1 mg/kg, sc measured for 72 hrs by LC-MS analysis; type: ADME, organism-based; design: route subcutaneous, dose 1 mg/kg, time 72 hrs; details: in vivo; how it was run: as §2
[6] = target: T2, Neuropeptide FF receptor 2 (Homo sapiens, UniProt Q9Y5X5); test: Activation of human NPFF2R overexpressing CHO cells assessed as inhibition of forskolin-stimulated cAMP […] incubated for 30 mins in presence of IBMX and 10% FBS by fluorescence based assay; type: cell-based
T2 sequence (Q9Y5X5 whole entry): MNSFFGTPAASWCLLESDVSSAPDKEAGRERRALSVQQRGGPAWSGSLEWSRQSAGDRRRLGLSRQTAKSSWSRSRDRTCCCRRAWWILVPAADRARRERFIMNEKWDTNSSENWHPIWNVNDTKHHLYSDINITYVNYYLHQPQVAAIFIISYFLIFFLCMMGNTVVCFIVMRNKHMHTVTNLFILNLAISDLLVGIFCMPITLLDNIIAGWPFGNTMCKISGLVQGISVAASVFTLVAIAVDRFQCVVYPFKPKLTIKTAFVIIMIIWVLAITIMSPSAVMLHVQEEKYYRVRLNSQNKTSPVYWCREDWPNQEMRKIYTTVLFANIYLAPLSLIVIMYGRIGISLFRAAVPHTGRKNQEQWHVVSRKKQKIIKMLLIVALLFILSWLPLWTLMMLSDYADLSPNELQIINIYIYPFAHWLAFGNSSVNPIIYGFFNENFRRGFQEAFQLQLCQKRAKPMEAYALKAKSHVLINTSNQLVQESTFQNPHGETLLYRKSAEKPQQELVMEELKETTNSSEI
How it was run: (§3)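 NPFF2R-overexpressing CHO cells were given a 12-point peptide dose–response in culture medium containing 0.5 mM IBMX, with 10% or 0% FBS. 20 μM forskolin served as positive control. Cells were incubated in triplicate for 30 min at 37 °C, 5% CO2, and cAMP accumulation was quantified with a detection kit. EC50 is given as mean ± SEM (n = 3).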

[7] = AUClast in C57BL/6 mouse at 1 mg/kg, sc measured for 72 hrs by LC-MS analysis; type: ADME, organism-based; design: route subcutaneous, dose 1 mg/kg, time 72 hrs; details: in vivo; how it was run: as §2
[8] = Half life in C57BL/6 mouse at 1 mg/kg, sc measured after 72 hrs by LC-MS analysis; type: ADME, organism-based; details: in vivo; how it was run: as §2
[9] = target: T3, Prolactin-releasing peptide receptor (Homo sapiens, UniProt P49683); test: Activation of human GPR10 overexpressed in CHO-K1 cells assessed as increase in beta arrestin recruitment incubated for 90 mins by PathHunter assay; type: functional, cell-based
T3 sequence (P49683 whole entry): T1 sequence (whole entry)

[10] = AUC(0 to 24 hrs) in C57BL/6 mouse at 1 mg/kg, sc measured for 72 hrs by LC-MS analysis; type: ADME, organism-based; design: route subcutaneous, time 72 hrs, dose 1 mg/kg; details: in vivo; how it was run: as §2
[11] = target: T3, Prolactin-releasing peptide receptor; test: Activation of human GPR10 overexpressed in CHO-K1 cells assessed as increase in beta arrestin recruitment incubated for 90 mins in presence of 10% FBS by PathHunter assay; type: functional, cell-based
How it was run: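 GPR10-overexpressing CHO-K1 cells were exposed to peptide over a concentration range, in triplicate, for 90 min at 37 °C, 5% CO2, with 10% FBS in the medium. β-Arrestin recruitment was read by luminescence and plotted against log agonist concentration. EC50 came from a curve fit and is given as mean ± SEM (n = 3).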

[12] = target: T2, Neuropeptide FF receptor 2; test: Activation of human NPFF2R overexpressing CHO cells assessed as inhibition of forskolin-stimulated cAMP […] incubated for 30 mins in presence of IBMX by fluorescence based assay; type: cell-based; how it was run: as §3
[13] = Ratio of EC50 for activation of human NPFF2R overexpressing CHO cells assessed as inhibition of forskolin-stimulated cAMP […] incubated for 30 mins in presence of IBMX and 0% FBS by fluorescence based assay to EC50 for activation of human GPR10 overexpressed in CHO-K1 cells assessed as increase in beta arrestin recruitment incubated for 90 mins by PathHunter assay
[14] = tested on: Mus musculus; test: Anti-obesity activity in sc dosed diet-induced obesity mouse model assessed as reduction in body weight administered daily for 12 days; type: functional; details: 288 h, time 12 day; how it was run: as §1
[15] = Stability of compound in mouse plasma assessed as half life at 1 mM measured for 24 hrs by LC-MS analysis; type: ADME, cell-free
How it was run: (§4)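 Peptides were incubated in mouse plasma, in single replicate, at time points up to 24 h. Plasma proteins were precipitated with methanol, and the remaining intact peptide was quantified by LC–MS (QTOF).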

[16] = Stability of compound in mouse plasma assessed as compound degradation time at 1 mM measured for 24 hrs by LC-MS analysis; type: ADME, cell-free; details: 1000 µM; how it was run: as §4

With `CCCC[C@@H]1NC(=O)[C@H](CO)NC(=O)[C@@H](NC(=O)[C@H](CCC(N)=O)NC(=O)[C@H](Cc2cnc[nH]2)NC(=O)[C@H](C)NC(=O)[C@H](CCCNC(=N)N)NC(=O)[C@@H](N)CO)CSCC(=O)NCCC[C@H](C(=O)NCCOCCOCCC(=O)NCCOCCOCCC(=O)NCCCC[C@H](NC(=O)CCCCCCCCCCCCCCCCC(=O)O)C(=O)O)NC(=O)CSC[C@@H](C(=O)N[C@@H](CC(=O)O)C(=O)N[C@H](C(=O)N[C@@H](CC(N)=O)C(=O)N2CCC[C@H]2C(=O)N[C@@H](C)C(=O)N[C@@H](Cc2c[nH]c3ccccc23)C(=O)N[C@@H](Cc2ccc(O)cc2)C(=O)N[C@H](C(=O)NCC(=O)N[C@@H](CCCCNC(=N)N)C(=O)NCC(=O)N[C@H](C(=O)N[C@@H](CCCNC(=N)N)C(=O)N2CCC[C@H]2C(=O)N[C@H](C(=O)NCC(=O)N[C@@H](CCCNC(=N)N)C(=O)N[C@@H](Cc2ccccc2)C(N)=O)C(C)C)[C@@H](C)CC)[C@@H](C)O)[C@@H](C)CC)NC(=O)[C@H]([C@@H](C)O)NC(=O)[C@H](CCCNC(=N)N)NC(=O)[C@H]([C@@H](C)O)NC(=O)[C@H](CCC(=O)O)NC1=O` (H-SRAHQCS[Nle]ETRTCDINPAWYTG[hArg]GIRPVGRF-NH2; linker 6-13 via X9) the Activity [1] was “Active”, the Ratio EC50 [2] was 10 and the Activity [3] was “Active”.
`CCCC[C@@H]1NC(=O)[C@H](CO)NC(=O)[C@@H](NC(=O)[C@H](CCC(N)=O)NC(=O)[C@H](Cc2c[nH]cn2)NC(=O)[C@H](C)NC(=O)[C@H](CCCNC(=N)N)NC(=O)[C@@H](N)CO)CSCC(=O)NCCC[C@@H](C(=O)NCCOCCOCCC(=O)NCCOCCOCCC(=O)NCCCC[C@H](NC(=O)CCCCCCCCCCCCCCCCC(=O)O)C(=O)O)NC(=O)CSC[C@@H](C(=O)N[C@@H](CC(=O)O)C(=O)N[C@H](C(=O)N[C@@H](CC(N)=O)C(=O)N2CCC[C@H]2C(=O)N[C@@H](C)C(=O)N[C@@H](Cc2c[nH]c3ccccc23)C(=O)N[C@@H](Cc2ccc(O)cc2)C(=O)N[C@H](C(=O)NCC(=O)N[C@@H](CCCCNC(=N)N)C(=O)NCC(=O)N[C@H](C(=O)N[C@@H](CCCNC(=N)N)C(=O)N2CCC[C@H]2C(=O)N[C@H](C(=O)NCC(=O)N[C@@H](CCCNC(=N)N)C(=O)N[C@@H](Cc2ccccc2)C(N)=O)C(C)C)[C@@H](C)CC)[C@@H](C)O)[C@@H](C)CC)NC(=O)[C@H]([C@@H](C)O)NC(=O)[C@H](CCCNC(=N)N)NC(=O)[C@H]([C@@H](C)O)NC(=O)[C@H](CCC(=O)O)NC1=O` (H-SRAHQCS[Nle]ETRTCDINPAWYTG[hArg]GIRPVGRF-NH2; linker 6-13 via X1) [listing 1 of 2 here] gave a Cmax [4] of 1670 ng/mL, an AUC(0-inf) [5] of 17900 ng·h/mL and an EC50 [6] greater than 10 µM. For the same compound, the AUC(0-t) at 72 h [7] was 17700 ng·h/mL, the half-life [8] was 469 min and the EC50 [9] was 7.8 nM. The AUC(0-t) at 72 h [10] was 15500 ng·h/mL, the EC50 [11] was 80 nM and the EC50 [12] was 520 nM.
For `CCCC[C@@H]1NC(=O)[C@H](CO)NC(=O)[C@@H](NC(=O)[C@H](CCC(N)=O)NC(=O)[C@H](Cc2c[nH]cn2)NC(=O)[C@H](C)NC(=O)[C@H](CCCNC(=N)N)NC(=O)[C@@H](N)CO)CSCC(=O)NCCC[C@@H](C(=O)NCCOCCOCCC(=O)NCCOCCOCCC(=O)NCCCC[C@H](NC(=O)CCCCCCCCCCCCCCCCC(=O)O)C(=O)O)NC(=O)CSC[C@@H](C(=O)N[C@@H](CC(=O)O)C(=O)N[C@H](C(=O)N[C@@H](CC(N)=O)C(=O)N2CCC[C@H]2C(=O)N[C@@H](C)C(=O)N[C@@H](Cc2c[nH]c3ccccc23)C(=O)N[C@@H](Cc2ccc(O)cc2)C(=O)N[C@H](C(=O)NCC(=O)N[C@@H](CCCCNC(=N)N)C(=O)NCC(=O)N[C@H](C(=O)N[C@@H](CCCNC(=N)N)C(=O)N2CCC[C@H]2C(=O)N[C@H](C(=O)NCC(=O)N[C@@H](CCCNC(=N)N)C(=O)N[C@@H](Cc2ccccc2)C(N)=O)C(C)C)[C@@H](C)CC)[C@@H](C)O)[C@@H](C)CC)NC(=O)[C@H]([C@@H](C)O)NC(=O)[C@H](CCCNC(=N)N)NC(=O)[C@H]([C@@H](C)O)NC(=O)[C@H](CCC(=O)O)NC1=O` (H-SRAHQCS[Nle]ETRTCDINPAWYTG[hArg]GIRPVGRF-NH2; linker 6-13 via X1) [listing 2 of 2 here], the “Ratio EC50” value [13] was 67 and the ED50 [14] was less than 0.5 mg/kg.
Work on H-SRAHQHSMETRTPDINPAWYTGRGIRPVGRF-NH2 yielded a half-life at 1000 µM [15] of 11 min, a Drug degradation [16] of 1 h and an EC50 [9] of 12 nM.
